According to ChEMBL document CHEMBL1139492, “Structure-activity relationships and effects on neuroactive steroid synthesis in a series of 2-phenylimidazo[1,2-a]pyridineacetamide peripheral benzodiazepine receptors ligands” (J Med Chem, 2005):

Assays:
[1] = molecular target: Benzodiazepine receptors; peripheral & central (Rattus norvegicus) (UniProt O09028+P15431+P18506+P18508+P19969+P20236+P23574+P23576+P28471+P28473+P30191+P62813+P63079+P63138+Q91ZM7+Q9ES14+P16257); assay: Ratio of inhibition for peripheral benzodiazepine receptor of rat ovary and central benzodiazepine GABA-A receptor; type: tissue-based; set-up: scale not given here; conditions: Female gonad
Translocator protein [2] = molecular target: T1, Translocator protein (Rattus norvegicus, UniProt P16257); assay: Displacement of [3H]PK11195 from peripheral benzodiazepine receptor of rat cerebral cortex; type: tissue-based
Method in brief: (§1)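 Rat tissue (cerebral cortex, ovary) homogenised in 50 vol PBS pH 7.4 at 4 °C, spun at 40 000g for 30 min, washed, resuspended in 10 vol PBS. […] Filtration on polyethyleneimine-soaked GF/B filters, scintillation counting. […] Means of three experiments in duplicate; Ki reported.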

Translocator protein [3] = molecular target: T1, Translocator protein; assay: Inhibitory concentration against peripheral benzodiazepine receptor of rat cerebral cortex; type: tissue-based; method in brief: as §1
Translocator protein [4] = molecular target: T1, Translocator protein; assay: Inhibitory concentration against peripheral benzodiazepine receptor of rat ovary; type: tissue-based, Female gonad; method in brief: as §1
[5] = molecular target: GABA-A receptor; anion channel; assay: Inhibitory concentration of central benzodiazepine GABA-A receptor of rat cerebral cortex; type: tissue-based
Method in brief: (§2)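 Rat cerebral cortex homogenised in 50 vol ice-cold 50 mM Tris-HCl pH 7.4, spun twice at 20 000g for 10 min. Membranes (0.4–0.5 mg protein) incubated with [3H]flunitrazepam for 60 min at 0 °C. Rapid filtration on GF/B filters, scintillation counting. Nonspecific binding with 5 μM diazepam. Means of three experiments in duplicate; Ki reported.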

Translocator protein [6] = molecular target: T1, Translocator protein; assay: Displacement of [3H]-PK11195 from peripheral benzodiazepine receptor of rat ovary; type: tissue-based, Female gonad; method in brief: as §1
[7] = molecular target: GABA-A receptor; anion channel; assay: Displacement of [3H]flunitrazepam from central benzodiazepine GABA-A receptor of rat cerebral cortex; type: tissue-based; method in brief: as §2

T1 sequence (P16257 whole entry, looked up): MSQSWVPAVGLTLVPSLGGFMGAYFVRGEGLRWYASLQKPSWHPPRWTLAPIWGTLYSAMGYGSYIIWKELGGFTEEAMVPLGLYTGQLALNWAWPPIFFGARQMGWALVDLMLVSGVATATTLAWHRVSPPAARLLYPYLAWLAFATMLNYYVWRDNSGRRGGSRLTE

Structure (SMILES)	Selectivity index [1]	Ki (Translocator protein [2]) [µM]	IC50 (Translocator protein [3]) [µM]	IC50 (Translocator protein [4]) [µM]	pIC50 [5]	Ki (Translocator protein [6]) [µM]	Ki [7] [µM]
O=C(Cc1c(-c2ccc(Cl)cc2)nc2c(Cl)cc(Cl)cn12)N1CCCC1	1.02	0.126	0.215	0.843	5	0.608	7.01
CCCCNC(=O)Cc1c(-c2ccc(Cl)cc2)nc2c(Cl)cc(Cl)cn12	1.54	0.17	0.39	0.29	5	0.17	6.88
CCCN(Cc1ccc([N+](=O)[O-])cc1)C(=O)Cc1c(-c2ccc(Cl)cc2)nc2c(Cl)cc(Cl)cn12	2.16	0.016	0.0272	0.0697	5	0.0505	6.88
O=C(Cc1c(-c2ccc(Cl)cc2)nc2c(Cl)cc(Cl)cn12)NCc1ccccc1	–	0.0988	0.169	–	5	–	7.01
O=C(Cc1c(-c2ccc(Cl)cc2)nc2c(Cl)cc(Cl)cn12)NC1CCCCC1	0.977	0.14	0.229	1.05	5	0.749	7.59
CC(C(=O)N(C)C1CCCCC1)c1c(-c2ccc(Cl)cc2)nc2c(Cl)cc(Cl)cn12 (stereo unspecified)	0.513	2.99	5.15	3.07	5	2.21	7.01
CN(CCc1ccccn1)C(=O)Cc1c(-c2ccccc2)nc2c(Cl)cc(Cl)cn12	0.296	1.28	2.17	5.06	5	3.67	7.75
CN(Cc1ccccc1)C(=O)Cc1c(-c2ccc(Cl)cc2)nc2c(Cl)cc(Cl)cn12	–	0.00138	–	–	5	–	6.88
O=C(Cc1c(-c2ccccc2)nc2c(Cl)cc(Cl)cn12)Nc1ccncc1	0.387	1.24	2.1	4.1	5	2.97	7.75
O=C(Cc1c(-c2ccc(Cl)cc2)nc2c(Cl)cc(Cl)cn12)N1CCc2ccccc2C1	2.45	0.00297	0.00486	0.0356	5	0.0253	6.88
CCOC(=O)C1CCCN(C(=O)Cc2c(-c3ccc(Cl)cc3)nc3c(Cl)cc(Cl)cn23)C1 (stereo unspecified)	0.597	0.0798	0.143	2.53	5	1.74	6.88
O=C(Cc1c(-c2ccc(Cl)cc2)nc2c(Cl)cc(Cl)cn12)N1CCN(Cc2ccccc2)CC1	-1.86	12.7	20.8	726	5	516	6.88
CCCCN(CCCC)C(=O)Cc1c(-c2ccc(Cl)cc2)nc2ccc(Cl)cn12	1.12	0.00169	0.00327	0.00673	7.051	0.00477	0.0689
CCCCCCN(CCCCCC)C(=O)Cc1c(-c2ccc(Cl)cc2)nc2ccc(Cl)cn12	1.83	0.00301	0.00511	0.0488	5.481	0.0353	2.56
CC(C(=O)N(C)Cc1ccccc1)c1c(-c2ccc(Cl)cc2)nc2c(Cl)cc(Cl)cn12 (stereo unspecified)	–	5.77	9.89	11.6	5	8.33	7.01
CCCCN(Cc1ccccc1)C(=O)Cc1c(-c2ccccc2)nc2c(Cl)cc(Cl)cn12	2.05	0.0141	0.0242	0.0897	5	0.0647	7.01
CCCCN(C(=O)Cc1c(-c2ccc(Cl)cc2)nc2c(Cl)cc(Cl)cn12)c1ccccc1	3.32	0.00784	0.0133	0.0048	5	0.00365	6.88
O=C(Cc1c(-c2ccccc2)nc2c(Cl)cc(Cl)cn12)N1CCCC1	0.029	0.757	1.24	–	5	6.65	6.88
CC(C)(C)N(Cc1ccccc1)C(=O)Cc1c(-c2ccc(Cl)cc2)nc2c(Cl)cc(Cl)cn12	-0.26	2.1	3.44	18.2	5	12.9	7.59
O=C(Cc1c(-c2ccccc2)nc2c(Cl)cc(Cl)cn12)N1CCc2ccccc2C1	1.64	0.0236	0.0387	0.231	5	0.164	6.88
O=C(Cc1c(-c2ccc(Cl)cc2)nc2c(Cl)cc(Cl)cn12)Nc1ccccc1	2.6	0.0117	0.0199	0.0252	5	0.0183	6.88
CCOC(=O)C1CCCN(C(=O)Cc2c(-c3ccc(Cl)cc3)nc3ccc(Cl)cn23)C1 (stereo unspecified)	-0.205	0.0196	0.0352	0.302	6.725	0.207	0.13
CCCCN(C(=O)Cc1c(-c2ccc(Cl)cc2)nc2ccc(Cl)cn12)c1ccccc1	1.8	0.000884	0.0015	0.0116	6.133	0.00882	0.506
O=C(Cc1c(-c2ccccc2)nc2c(Cl)cc(Cl)cn12)N1CCCCC1	0.837	0.0959	0.157	1.46	5	1.03	7.59
O=C(Cc1c(-c2ccccc2)nc2c(Cl)cc(Cl)cn12)NC1CCCCC1	0.884	0.771	1.32	1.31	5	0.942	7.01
CCCCCCN(CCCCCC)C(=O)Cc1c(-c2ccc(Cl)cc2)nc2c(Cl)cc(Cl)cn12	0.584	0.222	0.377	2.61	5	1.89	7.75
CCCCN(CCCC)C(=O)Cc1c(-c2ccc(Cl)cc2)nc2ccccn12	1.19	–	–	–	–	–	–
CN(CCc1ccccn1)C(=O)Cc1c(-c2ccc(Cl)cc2)nc2c(Cl)cc(Cl)cn12	0.294	0.53	0.899	5.08	5	3.69	7.75
